This is an account of results in ChEMBL document CHEMBL1142724 (J Med Chem, 2005).

Values joined by “and” are separate entries in the source; they are usually repeats but may differ in a detail not shown here. Identical values can stand only once.

The target of assay [1] is T1, Transient receptor potential cation channel subfamily V member 1 (Rattus norvegicus, UniProt O35433). The experiment in a line: Inhibition of rat transient receptor potential vanilloid 1 receptor (n=4). The method, boiled down:
(§1)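 FLIPR Ca2+ influx in Fluo-3-loaded HEK293 cells stably expressing human or rat TRPV1. Compound was added at 0.3 nM–30 µM final, in half-log steps, for 3 min before capsaicin. Capsaicin was 15 nM final for human; for rat it was 15 nM, or 100 nM in later runs. Signal was the smaller of peak and end fluorescence after basal subtraction. IC50 came from a four-parameter logistic fit.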

The target of assay [2] is T2, Transient receptor potential cation channel subfamily V member 1 (Homo sapiens, UniProt Q8NER1). Kind of assay: Inhibition of human transient receptor potential vanilloid 1 receptor (n=3). The method, boiled down: (§2)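 FLIPR Ca2+ influx in Fluo-3-loaded HEK293 cells stably expressing human or rat TRPV1. Compound was added at 0.3 nM–30 µM final, in half-log steps, for 3 min before capsaicin. Signal was the smaller of peak and end fluorescence after basal subtraction. IC50 came from a four-parameter logistic fit.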
T2 sequence (Q8NER1 whole entry): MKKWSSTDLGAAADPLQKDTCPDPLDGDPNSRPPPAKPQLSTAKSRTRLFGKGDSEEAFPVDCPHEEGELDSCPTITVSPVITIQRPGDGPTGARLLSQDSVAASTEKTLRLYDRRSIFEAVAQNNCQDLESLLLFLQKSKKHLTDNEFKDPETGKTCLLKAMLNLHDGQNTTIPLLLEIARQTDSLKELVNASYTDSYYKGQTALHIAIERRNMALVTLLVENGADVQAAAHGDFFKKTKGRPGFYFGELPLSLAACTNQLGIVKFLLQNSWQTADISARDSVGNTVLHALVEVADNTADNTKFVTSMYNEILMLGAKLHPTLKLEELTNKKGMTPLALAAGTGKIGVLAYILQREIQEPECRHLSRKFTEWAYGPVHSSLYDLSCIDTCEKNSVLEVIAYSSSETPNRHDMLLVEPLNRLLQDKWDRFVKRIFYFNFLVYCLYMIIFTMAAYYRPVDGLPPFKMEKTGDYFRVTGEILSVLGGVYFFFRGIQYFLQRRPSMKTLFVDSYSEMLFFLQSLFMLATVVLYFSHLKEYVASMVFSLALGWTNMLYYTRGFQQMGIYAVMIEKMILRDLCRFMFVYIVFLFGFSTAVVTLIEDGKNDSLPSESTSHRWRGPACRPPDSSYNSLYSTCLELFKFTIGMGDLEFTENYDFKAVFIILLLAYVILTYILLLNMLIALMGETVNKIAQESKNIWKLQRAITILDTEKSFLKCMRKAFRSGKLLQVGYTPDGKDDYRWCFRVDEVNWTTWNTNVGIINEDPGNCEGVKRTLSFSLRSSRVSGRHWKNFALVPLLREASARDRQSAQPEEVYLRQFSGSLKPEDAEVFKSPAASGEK

In assay [3] the target is T1, Transient receptor potential cation channel subfamily V member 1. The experiment in a line: Inhibition of rat transient receptor potential vanilloid 1 receptor (n=2). The method, boiled down:
as §2

The target of assay [4] is Transient receptor potential cation channel subfamily V member 1 (Rattus norvegicus) (UniProt O35433). The experiment in a line: Percentage efficacy against rat transient receptor potential vanilloid 1 receptor (n=3). The method, boiled down:
(§3)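 FLIPR Ca2+ flux in HEK293 cells stably expressing human TRPV1 or rat TRPV1, grown in DMEM with 10% FBS. Cells were seeded, incubated overnight, then loaded with 4 µM Fluo-3/AM and 0.01% Pluronic-F127 for 60 min at room temperature. Assay buffer was HEPES-buffered saline with 2 mM CaCl2, pH 7.45. Intracellular Ca2+ was read during compound exposure, 0.3 nM–30 µM in half-log steps. Signal was basal-subtracted, taking the smaller of the peak and end-of-incubation values.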

Assay [5] has as its target T1, Transient receptor potential cation channel subfamily V member 1. The experiment in a line: Effective concentration against rat transient receptor potential vanilloid 1 receptor (n=3). The method, boiled down:
(§4)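 HEK293 cells stably expressing human or rat TRPV1 were loaded with 4 µM Fluo-3/AM for 60 min at room temperature. Cells were held in HEPES buffer, pH 7.45, with 2 mM CaCl2. Capsaicin-like Ca2+ flux was read on FLIPR with compounds up to 30 µM. Counts were basal-subtracted. Values came from a four-parameter Hill fit, as mean ± SEM.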

In assay [6] the target is T2, Transient receptor potential cation channel subfamily V member 1. The experiment in a line: Inhibition of human transient receptor potential vanilloid 1 receptor (n=4). The method, boiled down:
as §2

The target is the same in assay [7]. The experiment in a line: Effective concentration against human transient receptor potential vanilloid 1 receptor (n=6); Inactive. The method, boiled down: as §4
In assay [8] the target is T1, Transient receptor potential cation channel subfamily V member 1. Kind of assay: Inhibition of rat transient receptor potential vanilloid 1 receptor (n=3). The method, boiled down:
as §1

The target in assay [9] is T2, Transient receptor potential cation channel subfamily V member 1. Kind of assay: Inhibition of human transient receptor potential vanilloid 1 receptor (n=2). The method, boiled down:
as §1

Assay [10] shares this target. Kind of assay: In vitro inhibition of PMA-activated human TRPV1 receptor in [Ca2+] influx assay. The method, boiled down:
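Human TRPV1-HEK293 cells were loaded with Fluo-3 and preincubated with compound for 3 min. They were then stimulated with 300 nM PMA, and fluorescence was monitored for 5–10 min on FLIPR. IC50 came from a four-parameter logistic fit.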

Assay [11] addresses T1, Transient receptor potential cation channel subfamily V member 1. The experiment in a line: In vitro inhibition of acid activated rat TRPV1 receptor in [Ca2+] influx assay. The method, boiled down: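 Rat TRPV1-HEK293 cells loaded with Fluo-3 were challenged for about 5 min with pH 5.8–6.0 solution to raise basal Ca2+.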
Assay [12] addresses T2, Transient receptor potential cation channel subfamily V member 1. The experiment in a line: Inhibition of human transient receptor potential vanilloid 1 receptor (n=5). The method, boiled down: as §1
Assay [13] shares this target. Kind of assay: In vitro inhibition of anandamide activated human TRPV1 receptor in [Ca2+] influx assay.
Assay [14] has the same target. The experiment in a line: Inhibition of human transient receptor potential vanilloid 1 receptor (n=6). The method, boiled down:
as §1

For assay [15], the target named is T1, Transient receptor potential cation channel subfamily V member 1. The experiment in a line: Effective concentration against rat transient receptor potential vanilloid 1 receptor (n=2). The method, boiled down: as §4
The target of assay [16] is T2, Transient receptor potential cation channel subfamily V member 1. The experiment in a line: Effective concentration against human transient receptor potential vanilloid 1 receptor (n=2). The method, boiled down: as §4
The target is the same in assay [17]. The experiment in a line: Percentage efficacy against human transient receptor potential vanilloid 1 receptor (n=2). The method, boiled down: as §3
Assay [18] has the same target. Kind of assay: Effective concentration against human transient receptor potential vanilloid 1 receptor (n=6). The method, boiled down: as §4
Assay [19] concerns the target T1, Transient receptor potential cation channel subfamily V member 1. The experiment in a line: Effective concentration against rat transient receptor potential vanilloid 1 receptor (n=6). The method, boiled down: as §4
Assay [20] has as its target T2, Transient receptor potential cation channel subfamily V member 1. Kind of assay: Percentage efficacy against human transient receptor potential vanilloid 1 receptor (n=3). The method, boiled down:
as §3

A further assay is filed under the species Rattus norvegicus. The experiment in a line: Effective dose to produce maximal thermal desensitization in rat at 5 ug.
For assay [21], the target named is T2, Transient receptor potential cation channel subfamily V member 1. Kind of assay: Effective concentration against human transient receptor potential vanilloid 1 receptor (n=3). The method, boiled down:
as §4

T1 sequence (O35433 whole entry): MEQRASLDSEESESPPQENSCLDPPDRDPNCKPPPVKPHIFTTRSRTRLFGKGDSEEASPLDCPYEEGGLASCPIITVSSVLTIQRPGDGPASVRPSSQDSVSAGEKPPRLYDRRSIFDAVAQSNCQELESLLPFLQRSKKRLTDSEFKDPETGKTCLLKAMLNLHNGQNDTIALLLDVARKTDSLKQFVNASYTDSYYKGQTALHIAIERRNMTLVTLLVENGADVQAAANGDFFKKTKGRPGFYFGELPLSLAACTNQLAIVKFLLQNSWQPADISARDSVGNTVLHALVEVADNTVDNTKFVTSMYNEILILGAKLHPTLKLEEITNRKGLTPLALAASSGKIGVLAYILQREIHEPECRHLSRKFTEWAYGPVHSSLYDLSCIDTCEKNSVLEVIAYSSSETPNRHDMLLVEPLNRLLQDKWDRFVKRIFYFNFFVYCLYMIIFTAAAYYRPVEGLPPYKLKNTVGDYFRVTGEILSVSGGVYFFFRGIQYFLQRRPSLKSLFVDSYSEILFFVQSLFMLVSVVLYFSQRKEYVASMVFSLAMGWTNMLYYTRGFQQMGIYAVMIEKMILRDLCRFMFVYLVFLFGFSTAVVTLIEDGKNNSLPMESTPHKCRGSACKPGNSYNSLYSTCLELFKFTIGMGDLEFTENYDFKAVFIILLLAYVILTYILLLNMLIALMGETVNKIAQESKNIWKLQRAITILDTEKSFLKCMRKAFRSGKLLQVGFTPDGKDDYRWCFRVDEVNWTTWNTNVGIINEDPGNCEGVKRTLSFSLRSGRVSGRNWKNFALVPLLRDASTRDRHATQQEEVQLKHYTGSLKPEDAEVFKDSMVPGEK
Chain of Transient receptor potential cation channel subfamily V member 1 (Rattus norvegicus) (O35433 whole entry): as above

As to `O=C(Nc1ccc(C(F)(F)F)cc1)N1CCN(c2ncccc2C(F)(F)F)CC1`, the IC50 (as a rule, the point on the concentration scale where inhibition reaches its midpoint) in assay [1] stood at 90 nM.

For `O=C(Nc1cc2ccccc2cn1)N1CCN(c2ncccc2C(F)(F)F)CC1`, the IC50 in assay [2] worked out at 367 nM; in assay [3] it was 1010 nM.

As for `O=C(Nc1ccc(C(F)(F)F)cc1)N1CCN(c2cccnc2)CC1`, the Efficacy in [4] stood at 18%. Also, the EC50 (in general, the midpoint of the concentration-response curve) in assay [5] turned out to be 2670 nM. Further, the IC50 in assay [2] came to 5030 nM.

Turning to `O=C(Nc1ccc(C(F)(F)F)cc1)N1CC2CC1CN2c1ncccc1C(F)(F)F` (stereo not given), the IC50 in assay [6] and in assay [3] was greater than 10000 nM each time.

Molecule `O=C(Nc1ccc(C(F)(F)F)cc1)NC1CCN(c2ncccc2C(F)(F)F)C1` (stereo not given) showed an EC50 in assay [7] greater than 10000 nM. The IC50 was 13100 nM in assay [8] and greater than 10000 nM in assay [2].

As for `O=C(Nc1ccc(C(F)(F)F)cc1)C1CCN(c2ncccc2C(F)(F)F)CC1`, the IC50 in [9] is 965 nM; in [3], greater than 10000 nM.

On to `O=C(Nc1ccc(C(F)(F)F)cc1)N1CCN(c2ccccn2)CC1`, for which 863 nM corresponded to half-maximal inhibition in [8] (IC50).

In the case of `O=C(Nc1ccccn1)N1CCN(c2ncccc2C(F)(F)F)CC1`, the IC50 in [9] is 12100 nM; in assay [8], greater than 10000 nM.

As to `Oc1cc2c(cc1O)CN(C(=S)NCCc1ccc(Cl)cc1)CCC2` [CAPSAZEPINE], the IC50 in assay [10] is 5 nM and 3 nM; in assay [11], 13 nM; in [12] it was 74 nM; in [13], 4 nM and 3 nM (2×); in assay [3], 365 nM.

Turning to `O=C(Nc1ccc([N+](=O)[O-])cc1)N1CCN(c2ncccc2C(F)(F)F)CC1`, the IC50 in [13] is 6 nM and 4 nM and 3 nM; in [8] it was 100 nM; in [14], 74 nM.

On to `O=C(Nc1ccc(C(F)(F)F)cc1)N1CCCN(c2ncccc2C(F)(F)F)CC1`, for which the results for the IC50 in [2] and in [3] were 538 nM and 1180 nM, respectively.

Regarding `Cc1ccccc1C1CCN(C(=O)Nc2ccc(C(F)(F)F)cc2)CC1`, the EC50 in [15] is 1720 nM; in [16], 1930 nM. The Efficacy in assay [4] was found to be 86%; in [17], 8%.

`O=C(Nc1cccc2cnccc12)N1CCN(c2ncccc2C(F)(F)F)CC1`: the Efficacy in assay [4] was 11%. Besides, the values for the IC50 in [6] and in [8] were 2280 nM and greater than 10000 nM, respectively. This molecule also displayed an EC50 in assay [5] of 7290 nM.

For the molecule `O=C(Nc1ccc2ncccc2c1)N1CCN(c2ncccc2C(F)(F)F)CC1`, the values for the IC50 in [6] and in assay [3] were 908 nM and 3980 nM, respectively.

With `O=C(Nc1ccc(Cl)cc1)N1CCN(c2ccncc2)CC1`, the Efficacy in assay [4] is greater than 40%; in [20], 100%. The figures for the EC50 in [18] and in [19] were 7240 nM and 3600 nM, respectively.

On to `COc1cc(CNC(=O)CCCC/C=C/C(C)C)ccc1O` [CAPSAICIN], for which the ED50 in the assay listed under Rattus norvegicus came out at 3 µg.

For `Cc1cccnc1C1CCN(C(=O)Nc2ccc(C(F)(F)F)cc2)CC1`, in assay [15], the EC50 was found to be 1960 nM. Also, the values for the IC50 in assay [1] and in [6] were 390 nM and 2170 nM, respectively.

As for `Cc1cccnc1N1CCN(C(=O)Nc2ccc(C(F)(F)F)cc2)CC1`, the values for the IC50 in assay [8] and in assay [2] were 194 nM and 290 nM, respectively.

For `O=C(Nc1cccc2ncccc12)N1CCN(c2ncccc2C(F)(F)F)CC1`, the Efficacy came to 2% in [4] and 36% in assay [20]. The EC50 is 8300 nM in assay [19] and 5260 nM in [21].

For the molecule `Cc1cccnc1N1CCN(C(=O)Nc2ccc(Cl)cc2)CC1`, the IC50 in assay [6] was 113 nM; in [8], 409 nM.

With `CC1CN(c2ncccc2C(F)(F)F)CC(C)N1C(=O)Nc1ccc(C(F)(F)F)cc1` (stereo not given), the half-inhibitory concentration (IC50) amounted to 2450 nM in assay [6] and 3720 nM in assay [8].

Regarding `O=C(Nc1cccc2cccnc12)N1CCN(c2ncccc2C(F)(F)F)CC1`, the IC50 in [8] came out at 14700 nM; in assay [14], 8130 nM.

Turning to `CC1CN(c2ncccc2C(F)(F)F)CCN1C(=O)Nc1ccc(C(F)(F)F)cc1` (stereo not given), the IC50 in assay [1] was 104 nM; in assay [6], 64 nM.

Turning to `O=C(Nc1ccncc1)N1CCN(c2ncccc2C(F)(F)F)CC1`, the Efficacy in assay [4] came to 100%; in assay [20] it was 120%. The EC50 in assay [5] amounted to 1280 nM; in assay [21], 1160 nM.

In [3], `O=C(Nc1ccc(C(F)(F)F)cc1)NC1CCN(c2ncccc2C(F)(F)F)CC1` showed an IC50 of 4360 nM.

For the molecule `O=C(Nc1cnc2ccccc2c1)N1CCN(c2ncccc2C(F)(F)F)CC1`, the IC50 in assay [12] stood at 526 nM; in assay [8], 2300 nM.
